Format in all cases: tissue-based
In assay [1] the target is Sodium-dependent serotonin transporter (Rattus norvegicus, UniProt P31652). The assay can be described thus: Inhibition of SERT-mediated [3H]5-HT uptake in rat cerebral cortex. In outline: (§1)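 [3H]DA, [3H]5-HT or [3H]NE accumulation measured; SERT and NET uptake in rat cerebral cortex. Nonspecific uptake defined with cocaine (DAT), citalopram (SERT) or desipramine (NET). Three to eight independent experiments in triplicate, mean ± SEM.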
Chain of Sodium-dependent serotonin transporter (P31652 whole entry): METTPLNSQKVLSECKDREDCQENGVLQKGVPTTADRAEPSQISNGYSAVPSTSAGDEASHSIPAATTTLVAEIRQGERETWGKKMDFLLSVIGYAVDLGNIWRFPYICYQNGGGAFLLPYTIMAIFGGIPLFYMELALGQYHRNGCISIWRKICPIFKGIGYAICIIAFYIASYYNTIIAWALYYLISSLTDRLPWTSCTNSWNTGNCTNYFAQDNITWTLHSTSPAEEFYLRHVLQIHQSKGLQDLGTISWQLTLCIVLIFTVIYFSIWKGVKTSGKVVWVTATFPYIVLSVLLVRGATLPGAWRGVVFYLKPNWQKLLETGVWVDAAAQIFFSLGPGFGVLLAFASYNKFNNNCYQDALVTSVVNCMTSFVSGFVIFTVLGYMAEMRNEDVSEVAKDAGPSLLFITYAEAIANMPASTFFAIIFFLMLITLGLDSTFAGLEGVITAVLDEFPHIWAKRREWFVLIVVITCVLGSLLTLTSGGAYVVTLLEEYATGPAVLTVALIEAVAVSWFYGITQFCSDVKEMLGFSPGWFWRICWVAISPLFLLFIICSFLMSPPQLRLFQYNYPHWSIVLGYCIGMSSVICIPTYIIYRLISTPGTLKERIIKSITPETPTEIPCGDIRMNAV

The target in assay [2] is T1, Sodium-dependent dopamine transporter (Rattus norvegicus, UniProt P23977). The assay can be described thus: Inhibition of [3H]WIN-35428 binding to rat striatum DAT. The method, boiled down: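 DAT radioligand binding with nonspecific binding defined by cocaine. Compounds dissolved in DMSO, diluted in 10% (v/v) DMSO, final 0.5% DMSO. At least five concentrations, each in triplicate, spaced evenly around the IC50.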
T1 sequence (P23977 whole entry): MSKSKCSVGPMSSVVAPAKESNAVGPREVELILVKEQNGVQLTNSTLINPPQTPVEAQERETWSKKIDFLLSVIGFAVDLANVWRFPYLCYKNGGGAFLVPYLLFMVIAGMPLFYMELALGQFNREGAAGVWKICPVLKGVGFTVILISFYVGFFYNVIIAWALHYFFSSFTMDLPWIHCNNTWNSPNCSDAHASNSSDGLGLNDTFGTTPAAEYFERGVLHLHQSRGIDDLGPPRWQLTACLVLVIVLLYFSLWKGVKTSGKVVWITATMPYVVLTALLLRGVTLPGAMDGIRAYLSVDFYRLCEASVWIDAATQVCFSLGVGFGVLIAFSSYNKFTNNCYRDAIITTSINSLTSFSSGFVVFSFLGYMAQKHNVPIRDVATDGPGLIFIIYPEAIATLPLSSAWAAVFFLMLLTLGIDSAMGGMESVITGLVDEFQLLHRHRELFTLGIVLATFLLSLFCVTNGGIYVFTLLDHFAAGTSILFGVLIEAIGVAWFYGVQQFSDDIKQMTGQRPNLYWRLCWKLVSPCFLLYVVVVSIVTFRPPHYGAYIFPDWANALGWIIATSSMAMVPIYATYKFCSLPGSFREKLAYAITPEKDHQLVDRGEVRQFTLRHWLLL

Assay [3] concerns the target T1, Sodium-dependent dopamine transporter. The assay is described as follows: Inhibition of DAT-mediated [3H]DA uptake in rat striatum. In outline: as §1
The target of assay [4] is Norepinephrine transporter (Rattus norvegicus, UniProt Q9WTR4). The assay can be described thus: Inhibition of NET-mediated [3H]NE uptake in rat cerebral cortex. The method, boiled down:
as §1

Results on eleven compounds are retold here after ChEMBL document CHEMBL1138885, “Further structural exploration of trisubstituted asymmetric pyran derivatives (2S,4R,5R)-2-benzhydryl-5-benzylamino-tetrahydropyran-4-ol and their corresponding disubstituted (3S,6S) pyran derivatives: a proposed pharmacophore model for high-affinity interaction with the dopamine, serotonin, and …” (J Med Chem, 2006).

As usually defined, the Ki is a measure of affinity in units of concentration, obtained from inhibition or displacement. Lower therefore signals higher affinity.

Chain of Norepinephrine transporter (Q9WTR4 whole entry): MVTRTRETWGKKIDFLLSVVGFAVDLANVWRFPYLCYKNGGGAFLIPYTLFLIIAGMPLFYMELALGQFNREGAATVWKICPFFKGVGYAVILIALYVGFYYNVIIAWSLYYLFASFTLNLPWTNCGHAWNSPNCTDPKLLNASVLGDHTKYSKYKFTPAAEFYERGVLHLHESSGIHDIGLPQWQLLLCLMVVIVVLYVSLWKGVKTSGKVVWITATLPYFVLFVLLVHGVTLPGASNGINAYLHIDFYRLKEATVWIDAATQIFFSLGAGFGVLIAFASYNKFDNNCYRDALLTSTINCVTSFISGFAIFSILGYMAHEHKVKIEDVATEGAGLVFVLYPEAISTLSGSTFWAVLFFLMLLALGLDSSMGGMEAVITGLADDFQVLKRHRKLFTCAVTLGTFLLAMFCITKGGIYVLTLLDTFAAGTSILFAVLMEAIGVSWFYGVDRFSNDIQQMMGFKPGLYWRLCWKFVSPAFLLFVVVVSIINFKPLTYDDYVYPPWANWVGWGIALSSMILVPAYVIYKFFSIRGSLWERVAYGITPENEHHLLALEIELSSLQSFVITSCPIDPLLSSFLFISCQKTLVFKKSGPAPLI

Consider `c1ccc(C(c2ccccc2)[C@@H]2CC[C@H](NCc3ccc4[nH]ccc4c3)CO2)cc1`, for which the Ki in assay [1] turned out to be 14.5 nM; in assay [2] it was 338 nM; in assay [3], 214 nM; in assay [4], 6.56 nM.
In the case of `O=[N+]([O-])c1ccc(CN[C@@H]2CC[C@H](C(c3ccccc3)c3ccccc3)OC2)cc1`, the Ki was found to be 64.6 nM in assay [2] and 59.9 nM in assay [3].
Consider `O[C@@H]1C[C@@H](C(c2ccccc2)c2ccccc2)OC[C@H]1NCc1ccc2[nH]ccc2c1`, for which the Ki in assay [2] worked out at 570 nM; in assay [3], 120 nM; in assay [4], 2.13 nM.
On to `Oc1ccc(CN[C@@H]2CC[C@H](C(c3ccccc3)c3ccccc3)OC2)cc1`, for which the Ki amounted to 187 nM in assay [1], 114 nM in assay [2] and 67.4 nM in assay [3].
As for `Oc1ccc(CN[C@H]2CC[C@@H](C(c3ccccc3)c3ccccc3)OC2)cc1`, the Ki in assay [1] was 37.7 nM; in assay [2], 226 nM; in assay [3] it was 85 nM.
Regarding `O=[N+]([O-])c1ccc(CN[C@H]2CC[C@@H](C(c3ccccc3)c3ccccc3)OC2)cc1`, the Ki is 38.4 nM in assay [2] and 34.6 nM in assay [3].
In assay [4], `Oc1ccc(CN[C@@H]2CO[C@H](C(c3ccccc3)c3ccccc3)C[C@H]2O)cc1` had a Ki of 10.4 nM.
For the compound `O[C@@H]1C[C@@H](C(c2ccccc2)c2ccccc2)OC[C@H]1NCc1ccccc1`, the Ki in assay [1] was found to be 707 nM; in assay [2] it was 1500 nM; in assay [3] it was 446 nM.
Consider `c1ccc(C(c2ccccc2)[C@H]2CC[C@@H](NCc3ccc4[nH]ccc4c3)CO2)cc1`, for which the Ki in assay [1] is 11.8 nM; in assay [2], 467 nM; in assay [3], 142 nM; in assay [4], 15.6 nM.
For the compound `Oc1ccc(CN[C@H]2CO[C@@H](C(c3ccccc3)c3ccccc3)C[C@@H]2O)cc1`, the Ki in assay [4] worked out at 94.4 nM.
On to `O[C@H]1C[C@H](C(c2ccccc2)c2ccccc2)OC[C@@H]1NCc1ccc2[nH]ccc2c1`, for which the Ki in assay [2] is 399 nM; in assay [3], 184 nM; in assay [4], 13.2 nM.
